Data published in ChEMBL document CHEMBL2346664, “Synthesis, characterization and in vitro anticancer evaluation of novel 1,2,4-triazolin-3-one derivatives” (2013).

Experiments:
Format in all cases: functional
786-0 [1] = test: Growth inhibition of human 786-0 cells after 48 hrs by sulforhodamine B assay; conditions: 786-0, 48 h
Summary of the method: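 NCI 60-cell-line five-dose screen at 0.01, 0.1, 1, 10 and 100 µM final. Cells were plated at 5,000–40,000/well and grown 24 h at 37 °C, 5% CO2, then exposed to drug continuously for 48 h. Adherent cells were fixed with cold TCA (10% final) and stained with SRB; absorbance read at 515 nm. GI50 is the concentration where [(Ti-Tz)/(C-Tz)]×100 = 50, with Tz plates fixed at drug addition.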

SK-MEL-5 = test: Growth inhibition of human SK-MEL-5 cells assessed as cell growth at 10 '-8 M after 48 hrs by sulforhodamine B assay; conditions: SK-MEL-5, 48 h, read-out: Activity
K562 = test: Growth inhibition of human K562 cells assessed as growth inhibition at 10 uM after 48 hrs by sulforhodamine B assay; conditions: K562, 48 h, read-out: GI
PC-3 = test: Growth inhibition of human PC3 cells after 48 hrs by sulforhodamine B assay; conditions: PC-3, 48 h
SR = test: Growth inhibition of human SR cells assessed as cell growth at 10 '-5 M after 48 hrs by sulforhodamine B assay; conditions: read-out: Activity
COLO 205 [2] = test: Growth inhibition of human COLO205 cells assessed as cell growth at 10 '-6 M after 48 hrs by sulforhodamine B assay; conditions: COLO 205, 48 h, read-out: Activity
Summary of the method: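 In the same five-dose SRB screen (48 h, 37 °C, 5% CO2), percentage growth was computed at each concentration from time-zero (Tz), control (C) and treated (Ti) absorbances. The formula was [(Ti−Tz)/(C−Tz)]×100 when Ti ≥ Tz, or [(Ti−Tz)/Tz]×100 when Ti < Tz.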

UO-31 = test: Growth inhibition of human UO31 cells assessed as cell growth at 10 '-8 M after 48 hrs by sulforhodamine B assay; conditions: UO-31, 48 h, read-out: Activity
TK-10 = test: Growth inhibition of human TK10 cells assessed as cell growth at 10 '-5 M after 48 hrs by sulforhodamine B assay; conditions: TK-10, 48 h, read-out: Activity
SK-MEL-2 = test: Growth inhibition of human SK-MEL-2 cells after 48 hrs by sulforhodamine B assay; conditions: SK-MEL-2, 48 h
OVCAR-4 = test: Growth inhibition of human OVCAR4 cells assessed as cell growth at 10 '-8 M after 48 hrs by sulforhodamine B assay; conditions: OVCAR-4, 48 h, read-out: Activity
SF-295 [3] = test: Growth inhibition of human SF295 cells after 48 hrs by sulforhodamine B assay; conditions: SF-295, 48 h
MOLT-4 [4] = test: Growth inhibition of human MOLT4 cells assessed as cell growth at 10 '-5 M after 48 hrs by sulforhodamine B assay; conditions: MOLT-4, 48 h, read-out: Activity
OVCAR-8 = test: Growth inhibition of human OVCAR8 cells assessed as cell growth at 10 '-4 M after 48 hrs by sulforhodamine B assay; conditions: OVCAR-8, 48 h, read-out: Activity
[5] = Growth inhibition of human EKVX cells assessed as cell growth at 10 '-5 M after 48 hrs by sulforhodamine B assay; conditions: read-out: Activity
COLO 205 [6] = test: Growth inhibition of human COLO205 cells assessed as cell growth at 10 '-7 M after 48 hrs by sulforhodamine B assay; conditions: COLO 205, 48 h, read-out: Activity
786-0 [7] = test: Growth inhibition of human 786-0 cells assessed as cell growth at 10 '-5 M after 48 hrs by sulforhodamine B assay; conditions: 786-0, 48 h, read-out: Activity
Summary of the method: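 Percent growth at each of the five concentrations of the 48 h continuous-exposure NCI SRB screen. Drug stocks were in DMSO at 400× the top final concentration and diluted in medium with gentamicin. Growth was calculated as [(Ti-Tz)/(C-Tz)]×100 when Ti ≥ Tz, or [(Ti-Tz)/Tz]×100 when Ti < Tz. Tz plates were fixed at drug addition; untreated wells served as control. Absorbance was read at 515 nm.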

SF-295 [8] = test: Growth inhibition of human SF295 cells assessed as cell growth at 10 uM after 48 hrs by sulforhodamine B assay; conditions: SF-295, 48 h, read-out: Activity
SNB-19 = test: Growth inhibition of human SNB19 cells assessed as growth inhibition at 10 uM after 48 hrs by sulforhodamine B assay; conditions: SNB-19, 48 h, read-out: GI
SNB-75 = test: Growth inhibition of human SNB75 cells assessed as cell growth at 10 '-8 M after 48 hrs by sulforhodamine B assay; conditions: SNB-75, 48 h, read-out: Activity
UACC-257 = test: Growth inhibition of human UACC257 cells after 48 hrs by sulforhodamine B assay; conditions: UACC-257, 48 h
Summary of the method: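 NCI 60-cell-line five-dose screen over 0.01, 0.1, 1, 10 and 100 µM, with 48 h continuous exposure at 37 °C and 5% CO2 after 24 h pre-incubation (5,000–40,000 cells/well). Cells were TCA-fixed (10% final for adherent, 16% for suspension), stained with SRB and read at 515 nm. GI50 was solved from [(Ti−Tz)/(C−Tz)]×100 = 50 against time-zero plates.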

MDA-MB-435 = test: Growth inhibition of human MDA-MB-435 cells assessed as cell growth at 10 '-5 M after 48 hrs by sulforhodamine B assay; conditions: MDA-MB-435, 48 h, read-out: Activity
KM12 = test: Growth inhibition of human KM12 cells assessed as cell growth at 10 '-5 M after 48 hrs by sulforhodamine B assay; conditions: KM12, 48 h, read-out: Activity
CCRF-CEM = test: Growth inhibition of human CCRF-CEM cells assessed as growth inhibition at 10 uM after 48 hrs by sulforhodamine B assay; conditions: read-out: GI
Summary of the method: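 NCI-60 primary single-dose screen at 10^-5 M, 48 h continuous exposure. Adherent cells were fixed with cold TCA (10% final) and suspension cells with 16% final TCA, then stained with 0.4% SRB in 1% acetic acid. Bound dye was solubilized in 10 mM Tris base and read at 515 nm. Output is growth percent relative to untreated controls, and GI% is 100 minus growth percent.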

OVCAR-3 = test: Growth inhibition of human OVCAR3 cells assessed as cell growth at 10 '-6 M after 48 hrs by sulforhodamine B assay; conditions: OVCAR-3, 48 h, read-out: Activity
MOLT-4 [9] = test: Growth inhibition of human MOLT4 cells assessed as growth inhibition at 10 uM after 48 hrs by sulforhodamine B assay; conditions: MOLT-4, 48 h, read-out: GI
[10] = Growth inhibition of human HCC2998 cells assessed as cell growth at 10 '-8 M after 48 hrs by sulforhodamine B assay; conditions: HCC 2998, 48 h, read-out: Activity
[11] = read-out: LD50 (the source's name)

Compound Cc1nn(-c2ccc(Cl)cc2)c(=O)n1CCN1CCOCC1 has a GI50 (786-0 [1]) of 5.75 µM, a CC50 (786-0 [1]; read-out: pLC50 (the source's name) (converted)) of over 100 µM and a TGI (786-0 [1]; read-out: pTGI) of over 100 µM.

Compound Cc1cc(=O)oc2cc(OCCn3c(C)nn(-c4ccc(Cl)cc4)c3=O)ccc12 has a growth at 0.01 µM (SK-MEL-5) of 97%, an inhibition of growth at 10 µM (K562) of 83.7% and a GI50 (PC-3) of 8.13 µM. It also gave a TGI (PC-3) of over 1 µM, a CC50 (PC-3; [11]) of over 1 µM and a growth at 10 µM (SR) of -6%. For the same compound, the growth at 1 µM (COLO 205 [2]) was 89%, the growth at 0.01 µM (UO-31) was 86% and the growth at 10 µM (TK-10) was 58%. The GI50 (SK-MEL-2) was 1.82 µM, the TGI (SK-MEL-2) was over 1 µM and the CC50 (SK-MEL-2; [11]) was over 1 µM. For the same compound, the growth at 0.01 µM (OVCAR-4) was 100%, the GI50 (SF-295 [3]) was 4.73 µM and the TGI (SF-295 [3]) was over 1 µM. For the same compound, the CC50 (SF-295 [3]; [11]) was over 1 µM, the growth at 10 µM (MOLT-4 [4]) was 26% and the growth at 100 µM (OVCAR-8) was 24%. The growth at 10 µM [5] was 63%, the growth at 0.1 µM (COLO 205 [6]) was 102% and the growth at 10 µM (786-0 [7]) was 35%. It also gave a growth at 10 µM (SF-295 [8]) of 14%, an inhibition of growth at 10 µM (SNB-19) of 45.5% and a growth at 0.01 µM (SNB-75) of 88%. For the same compound, the TGI (UACC-257) was over 1 µM, the CC50 (UACC-257; [11]) was over 1 µM and the growth at 10 µM (MDA-MB-435) was -27%. It also gave a growth at 10 µM (KM12) of 21%, an inhibition of growth at 10 µM (CCRF-CEM) of 86.6% and a growth at 1 µM (OVCAR-3) of 96%. The inhibition of growth at 10 µM (MOLT-4 [9]) was 62.4% and the growth at 0.01 µM [10] was 95%.
